The results in this text go back to ChEMBL document CHEMBL4715848, “1,2,3-Triazole tethered 1,2,4-trioxanes: Studies on their synthesis and effect on osteopontin expression in MDA-MB-435 breast cancer cells” (2020).

Activity calls are given as the source filed them. The rule behind the calls is not given here.

Tested on in the first test: not listed separately
As to the kind of experiment: (§1) Down regulation of OPN expression in human MDA-MB-435 cells at 50 uM measured after 24 hrs by Western blot analysis relative to control. It counts as functional. The essentials: (§2)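 MDA-MB-435 cells (1x10^6 per 6 cm plate) grown 24 h in DMEM/10% FBS with penicillin-streptomycin, 37 °C, 5% CO2, then serum-starved 24 h. Treated 24 h with compound at 50 µM against a DMSO control. Secreted OPN in serum-free supernatant run on non-reducing 10% SDS-PAGE. Lysate β-actin run on 10% SDS-PAGE. Both probed with monoclonal antibodies, read by chemiluminescence and quantified by densitometry.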
(In general: Immunoblotting shows a protein as a band on a membrane.)
On to `CC(CCC1OC(c2ccco2)OOC1(C)C)CCn1cc(COC2[C@H]3OCO[C@H]3CO[C@@]23COC(C)(C)O3)nn1` (stereo partly specified), for which the “fold change (FC)” value came out at 0.12.

For the compound `COc1ccc(C2OOC(C)(C)C(CCC(C)CCn3cc(COC4[C@H]5OCO[C@H]5CO[C@@]45COC(C)(C)O5)nn3)O2)cc1` (stereo partly specified), the “fold change (FC)” value was found to be 0.2. Consider `CC(CCC1OC(c2ccc(Cl)cc2)OOC1(C)C)CCn1cc(COC2[C@H]3OCO[C@H]3CO[C@@]23COC(C)(C)O3)nn1` (stereo partly specified), for which the “fold change (FC)” value turned out to be 0.15. As for `C[C@@H]1CC[C@H]2[C@@H](C)C(OCc3cn(Cc4ccccc4)nn3)O[C@@H]3O[C@]4(C)CC[C@@H]1[C@]32OO4` (stereo partly specified), the “fold change (FC)” value came out at 0.3.

Consider `C[C@@H]1CC[C@H]2[C@@H](C)C(O)O[C@@H]3O[C@]4(C)CC[C@@H]1[C@]32OO4` (stereo partly specified), for which the “fold change (FC)” value is 0.45. For the compound `CC(CCC1OC(c2cccc(Br)c2)OOC1(C)C)CCn1cc(COC2[C@H]3OCO[C@H]3CO[C@@]23COC(C)(C)O3)nn1` (stereo partly specified), the “fold change (FC)” value is 0.15.

The next test deals with MDA-MB-435. The test is described as §1. It counts as functional. The essentials:
as §2
For the compound `CC(CCC1OC(c2ccc(F)cc2)OOC1(C)C)CCn1cc(-c2ccc(-c3cn(CCC(C)CCC4OC(c5ccc(F)cc5)OOC4(C)C)nn3)cc2)nn1` (stereo unspecified), the inhibition entry is “inactive”. Same read-out and setting: then `CC(CCC1OC2(CCCCC2)OOC1(C)C)CCn1cc(-c2ccc(-c3cn(CCC(C)CCC4OC5(CCCCC5)OOC4(C)C)nn3)cc2)nn1` (stereo unspecified), with “inactive”; and `COc1ccc(C2OOC(C)(C)C(CCC(C)CCn3cc(-c4ccc(-c5cn(CCC(C)CCC6OC(c7ccc(OC)cc7)OOC6(C)C)nn5)cc4)nn3)O2)cc1` (stereo unspecified), with “inactive”; and `CC(CCC1OC(c2ccc([N+](=O)[O-])cc2)OOC1(C)C)CCn1cc(COC2[C@H]3OCO[C@H]3CO[C@@]23COC(C)(C)O3)nn1` (stereo partly specified), with “inactive”.

Regarding `CC(CCC1OC(c2cccc3ccccc23)OOC1(C)C)CCn1cc(COC2[C@H]3OCO[C@H]3CO[C@@]23COC(C)(C)O3)nn1` (stereo partly specified), the inhibition entry is “inactive”. Consider `CC(CCC1OC(c2ccc([N+](=O)[O-])cc2)OOC1(C)C)CCn1cc(-c2ccc(-c3cn(CCC(C)CCC4OC(c5ccc([N+](=O)[O-])cc5)OOC4(C)C)nn3)cc2)nn1` (stereo unspecified), for which the inhibition result was “inactive”.

In the case of `CC(CCC1OC(c2ccc(Cl)cc2)OOC1(C)C)CCn1cc(-c2ccc(-c3cn(CCC(C)CCC4OC(c5ccc(Cl)cc5)OOC4(C)C)nn3)cc2)nn1` (stereo unspecified), the inhibition entry was “inactive”. The same measure, in the same setting: then `CC(CCC1OC(C)(c2ccc(Cl)cc2)OOC1(C)C)CCn1cc(-c2ccc(-c3cn(CCC(C)CCC4OC(C)(c5ccc(Cl)cc5)OOC4(C)C)nn3)cc2)nn1` (stereo unspecified), with “inactive”. Turning to `Cc1ccc(C2OOC(C)(C)C(CCC(C)CCn3cc(COC4[C@H]5OCO[C@H]5CO[C@@]45COC(C)(C)O5)nn3)O2)cc1` (stereo partly specified), the inhibition entry was “inactive”. Same read-out and setting: the same measure for `CC(CCC1OC2(CCCCC2)OOC1(C)C)CCn1cc(COC2[C@H]3OCO[C@H]3CO[C@@]23COC(C)(C)O3)nn1` (stereo partly specified): “inactive”; for `CC(CCC1OC(c2cccc(Br)c2)OOC1(C)C)CCn1cc(-c2ccc(-c3cn(CCC(C)CCC4OC(c5cccc(Br)c5)OOC4(C)C)nn3)cc2)nn1` (stereo unspecified): “inactive”; for `CC(CCC1OC(c2ccc3c(c2)OCO3)OOC1(C)C)CCn1cc(COC2[C@H]3OCO[C@H]3CO[C@@]23COC(C)(C)O3)nn1` (stereo partly specified): “inactive”. Turning to `C[C@@H]1CC[C@H]2[C@@H](C)C(=O)O[C@@H]3O[C@@]4(C)CC[C@@H]1[C@]32OO4`, the inhibition entry was “inactive”. As for `CC(CCC1OC(c2cccc([N+](=O)[O-])c2)OOC1(C)C)CCn1cc(COC2[C@H]3OCO[C@H]3CO[C@@]23COC(C)(C)O3)nn1` (stereo partly specified), the inhibition entry is “inactive”. The same measure, in the same setting: then `CC(CCC1OC(c2cccc3ccccc23)OOC1(C)C)CCn1cc(-c2ccc(-c3cn(CCC(C)CCC4OC(c5cccc6ccccc56)OOC4(C)C)nn3)cc2)nn1` (stereo unspecified), with “inactive”; and `CC(CCC1OC(c2ccccc2Br)OOC1(C)C)CCn1cc(COC2[C@H]3OCO[C@H]3CO[C@@]23COC(C)(C)O3)nn1` (stereo partly specified), with “inactive”; and `CC(CCC1OC(c2ccc3c(c2)OCO3)OOC1(C)C)CCn1cc(-c2ccc(-c3cn(CCC(C)CCC4OC(c5ccc6c(c5)OCO6)OOC4(C)C)nn3)cc2)nn1` (stereo unspecified), with “inactive”. For `CC(CCC1OC(c2ccccc2Br)OOC1(C)C)CCn1cc(-c2ccc(-c3cn(CCC(C)CCC4OC(c5ccccc5Br)OOC4(C)C)nn3)cc2)nn1` (stereo unspecified), the inhibition entry was “inactive”. For the compound `Cc1ccc(C2OOC(C)(C)C(CCC(C)CCn3cc(-c4ccc(-c5cn(CCC(C)CCC6OC(c7ccc(C)cc7)OOC6(C)C)nn5)cc4)nn3)O2)cc1` (stereo unspecified), the inhibition result is “inactive”. Still for that read-out and setting: then `CC(CCC1OC(c2ccc(F)cc2)OOC1(C)C)CCn1cc(COC2[C@H]3OCO[C@H]3CO[C@@]23COC(C)(C)O3)nn1` (stereo partly specified), with “inactive”; and `CC(CCC1OC(c2ccco2)OOC1(C)C)CCn1cc(-c2ccc(-c3cn(CCC(C)CCC4OC(c5ccco5)OOC4(C)C)nn3)cc2)nn1` (stereo unspecified), with “inactive”.

Tested on in the next test: not listed separately
The experiment in a line: Down regulation of OPN expression in human MDA-MB-435 cells at 10 uM measured after 24 hrs by Western blot analysis relative to control. It counts as functional. The essentials:
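MDA-MB-435 cells (1x10^6 per 6 cm plate) grown 24 h in DMEM/10% FBS with penicillin-streptomycin, 37 °C, 5% CO2, then serum-starved 24 h. Treated 24 h with compound at 10 µM against a DMSO control. Secreted OPN in serum-free supernatant run on non-reducing 10% SDS-PAGE. Lysate β-actin run on 10% SDS-PAGE. Both probed with monoclonal antibodies, read by chemiluminescence and quantified by densitometry.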
With `CC(CCC1OC(c2ccc([N+](=O)[O-])cc2)OOC1(C)C)CCn1cc(COCCNCCOCc2cn(CCC(C)CCC3OC(c4ccc([N+](=O)[O-])cc4)OOC3(C)C)nn2)nn1` (stereo unspecified), the “fold change (FC)” value is recorded as 0.28. Still for that read-out and setting: the same measure for `CC(CCC1OC2(CCCCC2)OOC1(C)C)CCn1cc(COCCNCCOCc2cn(CCC(C)CCC3OC4(CCCCC4)OOC3(C)C)nn2)nn1` (stereo unspecified): 0.27; for `CC(CCC1OC(c2ccc(F)cc2)OOC1(C)C)CCn1cc(COCCNCCOCc2cn(CCC(C)CCC3OC(c4ccc(F)cc4)OOC3(C)C)nn2)nn1` (stereo unspecified): 0.17; for `COc1ccc(C2OOC(C)(C)C(CCC(C)CCn3cc(COCCNCCOCc4cn(CCC(C)CCC5OC(c6ccc(OC)cc6)OOC5(C)C)nn4)nn3)O2)cc1` (stereo unspecified): 0.43. Consider `CC(CCC1OC(c2ccc3c(c2)OCO3)OOC1(C)C)CCn1cc(COCCNCCOCc2cn(CCC(C)CCC3OC(c4ccc5c(c4)OCO5)OOC3(C)C)nn2)nn1` (stereo unspecified), for which the “fold change (FC)” value amounted to 0.33. The same measure, in the same setting: the same measure for `Cc1ccc(C2OOC(C)(C)C(CCC(C)CCn3cc(COCCNCCOCc4cn(CCC(C)CCC5OC(c6ccc(C)cc6)OOC5(C)C)nn4)nn3)O2)cc1` (stereo unspecified): 0.15; for `CC(CCC1OC(c2ccccc2)OOC1(C)C)CCn1cc(COCCNCCOCc2cn(CCC(C)CCC3OC(c4ccccc4)OOC3(C)C)nn2)nn1` (stereo unspecified): 0.11. Turning to `CC(CCC1OC(c2cccc(Br)c2)OOC1(C)C)CCn1cc(COCCNCCOCc2cn(CCC(C)CCC3OC(c4cccc(Br)c4)OOC3(C)C)nn2)nn1` (stereo unspecified), the “fold change (FC)” value is 0.26.

As to `CC(CCC1OC(c2ccc(Cl)cc2)OOC1(C)C)CCn1cc(COCCNCCOCc2cn(CCC(C)CCC3OC(c4ccc(Cl)cc4)OOC3(C)C)nn2)nn1` (stereo unspecified), the “fold change (FC)” value turned out to be 0.45.
